Activity calls are given as the source filed them. The rule behind the calls is not given here.
Columns and labels:
[1] = test system: CCRF-CEM; test: 50% cytotoxic concentration for mock-infected CEM cells; assay type: functional, cell-based; conditions: Homo sapiens
Outline: (§1)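 XTT-based microtiter assay of protection from HIV-1 cytopathic effect in CEM-SS cells, read as percent of uninfected drug-free control. EC50 is the concentration giving 50% protection in infected cultures. IC50 is the concentration giving 50% death of mock-infected cells. Values are averages of at least two determinations. Results were confirmed by supernatant RT and p24 levels.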

[2] = (§2) The therapeutic index of the compound is evaluated.; assay type: functional
[3] = test system: CCRF-CEM; test: The compound was evaluated for prevention of the cytopathic effect of HIV-1 for cytopathicity of HIV-1RF in CEM-SS cells.; assay type: functional, cell-based; conditions: Homo sapiens; outline: as §1
[4] = test system: CCRF-CEM; test: (§3) The compound was evaluated for prevention of the cytopathic effect of HIV-1 for cytopathicity of HIV-1RF in CEM-SS cells; NA= not active; assay type: functional, cell-based, Homo sapiens; outline: as §1
[5] = test system: CCRF-CEM; test: as §3; assay type: functional, cell-based; conditions: Homo sapiens; outline: as §1
[6] = test system: CCRF-CEM; test: The compound was tested for cytotoxicity in CEM-SS cells for mock-infected CEM cells.; assay type: functional, cell-based; conditions: Homo sapiens; outline: as §1
[7] = as §2; conditions: read-out: IC50/EC50

EC50 [3] [µM] | EC50 [4] | Structure (SMILES) | IC50 [1] [µM] | IC50 [6] [µM] | other results
16 | – | CCCCCC=C(c1cc(Cl)c(OC)c(C(=O)OC)c1)c1cc(Cl)c(OC)c(C(=O)OC)c1 | > 29.1 | – | IC50/EC50 [2]: > 1.8
– | Not Active | CCCCCC=C(c1cc(Br)cc(C(=O)OC)c1OC)c1cc(Br)cc(C(=O)OC)c1OC | – | 44 | –
> 30 | – | CCCCCCCCCC=C(c1cc(Br)c(OC)c(C(=O)OC)c1)c1cc(Br)c(OC)c(C(=O)OC)c1 | – | > 30 | –
> 28 | – | CCCCCCCCCCCCCCCC=C(c1cc(Br)c(OC)c(C(=O)OC)c1)c1cc(Br)c(OC)c(C(=O)OC)c1 | – | > 28 | –

Continued, compound first:

Structure (SMILES) | EC50 [3] [µM] | EC50 [4] | IC50 [1] [µM] | IC50 [6] [µM] | other results
CCCCCC=C(c1cc(Cl)c(OC)c(C(N)=O)c1)c1cc(Cl)c(OC)c(C(N)=O)c1 | – | Not Active | 31 | – | –
CCCCCC=C(c1cc(Cl)c(OC)c(C(=O)O)c1)c1cc(Cl)c(OC)c(C(=O)O)c1 | – | – | 84 | – | NA [5]: inactive
CCCCCC=C(c1cc(Cl)c(OC)c(C(=O)N(C)C)c1)c1cc(Cl)c(OC)c(C(=O)N(C)C)c1 | – | Not Active | 21 | – | –
COC(=O)c1cc(C(=CCCBr)c2cc(Cl)c(OC)c(C(=O)OC)c2)cc(Cl)c1OC | 8 | – | – | 18 | selectivity ratio [7]: 2.2
CCCCCC=C(c1cc(Cl)c(O)c(C(=O)NO)c1)c1cc(Cl)c(O)c(C(=O)NO)c1 | – | Not Active | – | 37 | –
CCCCCC=C(c1cc(Cl)c(O)c(C(=O)O)c1)c1cc(Cl)c(O)c(C(=O)O)c1 | > 91.5 | – | > 91.5 | – | –
CCCCCC=C(c1cc(Br)c(O)c(C(=O)O)c1)c1cc(Br)c(O)c(C(=O)O)c1.N.N | – | Not Active | – | 150 | –
CCCCCC=C(c1cc(Cl)c(OC)c(C(=O)NC)c1)c1cc(Cl)c(OC)c(C(=O)NC)c1 | – | Not Active | 21 | – | –
